Assay results from ChEMBL document CHEMBL3751813, “Nonpeptidic Amphiphilic Xanthone Derivatives: Structure-Activity Relationship and Membrane-Targeting Properties” (J Med Chem, 2016).
In brackets after ≈: the same amount, converted by molar mass.

Experiments:
[1] = test system: Staphylococcus aureus; test: Antibacterial activity against clinical isolates of Staphylococcus aureus DM4001R after 24 hrs by […]; type: functional
[2] = test system: Staphylococcus aureus; test: Antibacterial activity against clinical isolates of methicillin-resistant Staphylococcus aureus DM9808R after 24 hrs by […]; type: functional
[3] = test system: Staphylococcus aureus; test: Antibacterial activity against clinical isolates of methicillin-resistant Staphylococcus aureus DM21455 after 24 hrs by […]; type: functional; settings: DM21455, 24 h
[4] = test system: Bacillus cereus; test: Antibacterial activity against clinical isolates of Bacillus cereus ATCC 11778 after 24 hrs by […]; type: functional; settings: ATCC 11778, 24 h
[5] = Hemolytic activity against New Zealand white rabbit RBC after 1 hr by microplate reader analysis; type: ADME, cell-based, Oryctolagus cuniculus, Erythrocyte; settings: rabbit red blood cells
Summary of the method: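 Rabbit RBCs spun from serum at 3,000 rpm for 10 min and washed twice in PBS. Mixed with compound in DMF at 4% v/v RBCs, 1 h at 37 °C. After centrifugation, hemoglobin in the supernatant read at 576 nm. 2% Triton X-100 was the positive control and 1% DMF the negative control.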

[6] = Selectivity index, ratio of HC50 for hemolytic activity against New Zealand white rabbit RBC to MIC for clinical isolates of Staphylococcus aureus DM4001
[7] = test system: Staphylococcus aureus; test: Induction of membrane permeabilization in clinical isolates of Staphylococcus aureus DM4001 at MIC by SYTOX green uptake assay; type: functional
Summary of the method: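 Exponential-phase cells washed twice in 20 mM PBS pH 7 and adjusted to OD620 0.09. Given 3 µM SYTOX Green and kept in the dark until fluorescence was stable, then compound added. Fluorescence followed in a stirred cuvette at ex 504/em 523 nm. Melittin 10 µg/mL was the positive control. Run at least twice; one run reported.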

[8] = test system: Staphylococcus aureus; test: Induction of membrane permeabilization in clinical isolates of Staphylococcus aureus DM4001 assessed as ATP leakage at MIC incubated for 10 mins by firefly luciferase based luminometry analysis; type: functional
Summary of the method: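 Exponential-phase cells washed twice in 20 mM PBS pH 7 and set to OD620 0.3. Exposed 10 min at 37 °C, then spun at 4000 rpm for 5 min. Supernatant mixed with luciferase reagent (1 mM DTT, 0.5 mM D-luciferin, 1.25 µg/mL firefly luciferase). Luminescence read over 30 cycles.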

Structure (SMILES)	MIC [1] [mg/L]	MIC [2] [mg/L]	MIC [3] [mg/L]	MIC [4] [mg/L]	HC50 at 1 h [5] [µg/mL]	Selectivity ratio [6]	Activity [7] [cps]	Activity [8] [µM]
COc1c(OCCCCN2CCN(CCN(C)C)CC2)cc2oc3cc(OCCCCN4CCN(CCN(C)C)CC4)c(CC=C(C)C)c(O)c3c(=O)c2c1CC=C(C)C	6.25 (≈ 7.5 µM)	3.12 (≈ 3.75 µM)	3.12 (≈ 3.75 µM)	6.25 (≈ 7.5 µM)	35.9	5.7	5850	2.975
COc1c(OCCCCN2CCCC2)cc2oc3cc(OCCCCN4CCCC4)c(CC=C(C)C)c(O)c3c(=O)c2c1CC=C(C)C	1.56 (≈ 2.36 µM)	1.56 (≈ 2.36 µM)	1.56 (≈ 2.36 µM)	6.25 (≈ 9.46 µM)	–	16	814	0.465
CCN(CCCCOc1cc2oc3cc(OCCCCN(CC)C(C)C)c(OC)c(CC=C(C)C)c3c(=O)c2c(O)c1CC=C(C)C)C(C)C	25 (≈ 36.1 µM)	12.5 (≈ 18 µM)	25 (≈ 36.1 µM)	12.5 (≈ 18 µM)	54.6	2.2	97824	5.407
CCCN(CC)CCCCOc1cc2oc3cc(OCCCCN(CC)CCC)c(OC)c(CC=C(C)C)c3c(=O)c2c(O)c1CC=C(C)C	6.25 (≈ 9.02 µM)	6.25 (≈ 9.02 µM)	12.5 (≈ 18 µM)	25 (≈ 36.1 µM)	63.3	5.1	82176	12.736
CCCCCCN(C)CCCCOc1cc2oc3cc(OCCCCN(C)CCCCCC)c(OC)c(CC=C(C)C)c3c(=O)c2c(O)c1CC=C(C)C	50 (≈ 66.7 µM)	50 (≈ 66.7 µM)	50 (≈ 66.7 µM)	50 (≈ 66.7 µM)	> 200	> 4	74047	8.545
COc1c(OCCCCN2CCN(C)CC2)cc2oc3cc(OCCCCN4CCN(C)CC4)c(CC=C(C)C)c(O)c3c(=O)c2c1CC=C(C)C	6.25 (≈ 8.69 µM)	12.5 (≈ 17.4 µM)	12.5 (≈ 17.4 µM)	12.5 (≈ 17.4 µM)	32.3	5.2	7129	3.727
COc1c(OCCCCN2CCNCC2)cc2oc3cc(OCCCCN4CCNCC4)c(CC=C(C)C)c(O)c3c(=O)c2c1CC=C(C)C	6.25 (≈ 9.05 µM)	6.25 (≈ 9.05 µM)	12.5 (≈ 18.1 µM)	12.5 (≈ 18.1 µM)	72.1	11.5	24629	3.154
CCCCN(C)CCCCOc1cc2oc3cc(OCCCCN(C)CCCC)c(OC)c(CC=C(C)C)c3c(=O)c2c(O)c1CC=C(C)C	50 (≈ 72.2 µM)	50 (≈ 72.2 µM)	25 (≈ 36.1 µM)	25 (≈ 36.1 µM)	60.5	1.2	114095	8.862
COc1c(OCCCCN2CCCC2)cc2oc3cc(OCCCCN4CCCC4)c(CCC(C)C)c(O)c3c(=O)c2c1CCC(C)C	12.5 (≈ 18.8 µM)	6.25 (≈ 9.4 µM)	6.25 (≈ 9.4 µM)	6.25 (≈ 9.4 µM)	34.8	1.4	–	–
COc1c(OCCCCN2CCCCC2)cc2oc3cc(OCCCCN4CCCCC4)c(CC=C(C)C)c(O)c3c(=O)c2c1CC=C(C)C	0.78 (≈ 1.13 µM)	1.56 (≈ 2.26 µM)	1.56 (≈ 2.26 µM)	6.25 (≈ 9.07 µM)	–	24.7	2797	0.626
CCCN(CCC)CCCCOc1cc2oc3cc(OCCCCN(CCC)CCC)c(OC)c(CC=C(C)C)c3c(=O)c2c(O)c1CC=C(C)C	25 (≈ 34.7 µM)	50 (≈ 69.3 µM)	25 (≈ 34.7 µM)	50 (≈ 69.3 µM)	> 200	> 8	53637	5.123
CCCN(C)CCCCOc1cc2oc3cc(OCCCCN(C)CCC)c(OC)c(CC=C(C)C)c3c(=O)c2c(O)c1CC=C(C)C	25 (≈ 37.6 µM)	25 (≈ 37.6 µM)	12.5 (≈ 18.8 µM)	12.5 (≈ 18.8 µM)	32.6	1.3	87537	3.945
COc1c(OCCCCn2cccn2)cc2oc3cc(OCCCCn4cccn4)c(CC=C(C)C)c(O)c3c(=O)c2c1CC=C(C)C	> 50	> 50	> 50	> 50	> 200	–	3445	0.31
COc1c(OCCCCI)cc2oc3cc(OCCCCI)c(CC=C(C)C)c(OCCCCI)c3c(=O)c2c1CC=C(C)C	> 50	> 50	> 50	50 (≈ 52.3 µM)	> 200	–	–	–
COc1c(OCCCCN2CCOCC2)cc2oc3cc(OCCCCN4CCOCC4)c(CC=C(C)C)c(O)c3c(=O)c2c1CC=C(C)C	> 50	> 50	> 50	> 50	> 200	–	6358	0.229
COc1c(OCCCCN2CCN(C(=O)OC(C)(C)C)CC2)cc2oc3cc(OCCCCN4CCN(C(=O)OC(C)(C)C)CC4)c(CC=C(C)C)c(O)c3c(=O)c2c1CC=C(C)C	> 50	> 50	> 50	> 50	> 200	–	–	–
COc1c(OCCCCn2cncn2)cc2oc3cc(OCCCCn4cncn4)c(CC=C(C)C)c(O)c3c(=O)c2c1CC=C(C)C	> 50	> 50	> 50	> 50	> 200	–	1979	0.416
COc1c(OCCCCN2CCC(O)CC2)cc2oc3cc(OCCCCN4CCC(O)CC4)c(CC=C(C)C)c(O)c3c(=O)c2c1CC=C(C)C	6.25 (≈ 8.67 µM)	3.12 (≈ 4.33 µM)	12.5 (≈ 17.3 µM)	6.25 (≈ 8.67 µM)	36	5.8	50250	5.938
CCN(C)CCCCOc1cc2oc3cc(OCCCCN(C)CC)c(OC)c(CC=C(C)C)c3c(=O)c2c(O)c1CC=C(C)C	1.56 (≈ 2.45 µM)	6.25 (≈ 9.81 µM)	1.56 (≈ 2.45 µM)	6.25 (≈ 9.81 µM)	25.1	16.1	12456	1.734
COc1c(OCCCCN(C)C)cc2oc3cc(OCCCCN(C)C)c(CCC(C)C)c(O)c3c(=O)c2c1CCC(C)C	12.5 (≈ 20.4 µM)	25 (≈ 40.8 µM)	12.5 (≈ 20.4 µM)	12.5 (≈ 20.4 µM)	60.7	4.9	–	–
CCN(CCO)CCCCOc1cc2oc3cc(OCCCCN(CC)CCO)c(OC)c(CC=C(C)C)c3c(=O)c2c(O)c1CC=C(C)C	6.25 (≈ 8.97 µM)	3.12 (≈ 4.48 µM)	6.25 (≈ 8.97 µM)	3.12 (≈ 4.48 µM)	31.8	5.1	112772	5.027
CCN1CCN(CCCCOc2cc3oc4cc(OCCCCN5CCN(CC)CC5)c(OC)c(CC=C(C)C)c4c(=O)c3c(O)c2CC=C(C)C)CC1	25 (≈ 33.5 µM)	12.5 (≈ 16.7 µM)	6.25 (≈ 8.37 µM)	25 (≈ 33.5 µM)	138	5.5	15095	7.822
COc1c(OCCCCN(CCO)CCO)cc2oc3cc(OCCCCN(CCO)CCO)c(CC=C(C)C)c(O)c3c(=O)c2c1CC=C(C)C	3.12 (≈ 4.29 µM)	1.56 (≈ 2.14 µM)	0.78 (≈ 1.07 µM)	3.12 (≈ 4.29 µM)	60.6	–	59694	3.741
COc1c(OCCCCN2C(=O)c3ccccc3C2=O)cc2oc3cc(OCCCCN4C(=O)c5ccccc5C4=O)c(CC=C(C)C)c(O)c3c(=O)c2c1CC=C(C)C	> 50	> 50	> 50	> 50	> 200	–	–	–
CCCCCN(C)CCCCOc1cc2oc3cc(OCCCCN(C)CCCCC)c(OC)c(CC=C(C)C)c3c(=O)c2c(O)c1CC=C(C)C	25 (≈ 34.7 µM)	25 (≈ 34.7 µM)	25 (≈ 34.7 µM)	12.5 (≈ 17.3 µM)	> 200	> 8	47166	8.949
COc1c(OCCCCn2ccnc2)cc2oc3cc(OCCCCn4ccnc4)c(CC=C(C)C)c(O)c3c(=O)c2c1CC=C(C)C	> 50	> 50	> 50	> 50	> 200	–	–	–
O=c1c2ccc(OCCCCN3CCCC3)cc2oc2cc(OCCCCN3CCCC3)cc(O)c12	> 50	> 50	> 50	> 50	> 200	–	–	–
COc1c(OCCCCN2CCSCC2)cc2oc3cc(OCCCCN4CCSCC4)c(CC=C(C)C)c(O)c3c(=O)c2c1CC=C(C)C	> 50	> 50	> 50	> 50	> 200	–	7129	0.005
COc1c(OCCCCNC(=N)N)cc2oc3cc(OCCCCNC(=N)N)c(CC=C(C)C)c(O)c3c(=O)c2c1CC=C(C)C	3.12 (≈ 4.91 µM)	6.25 (≈ 9.81 µM)	6.25 (≈ 9.81 µM)	6.25 (≈ 9.81 µM)	64.1	20.5	68378	2.237
